Assay results: ChEMBL document CHEMBL4673340 (J Med Chem, 2020)
Active and inactive are the calls of the source. No cut-off for these calls is given here.

Assays:
[1] = Tmax in ICR mouse at 10 mg/kg, po by LC-MS/MS analysis; assay type: ADME, organism-based; conditions: in vivo
Summary of the method: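 Three ICR mice per arm. iv dose 1 mg/kg in 5% DMA in water; oral dose 10 mg/kg in 0.5% MC. Plasma was processed by protein precipitation, diluted with water and quantified by LC-MS/MS (C18 column, acetonitrile/0.1% formic acid gradient). Values are means of three animals.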

[2] = Antiproliferation activity against human UWB1289 cells expressing BRCA1 mutant incubated for 7 days by CellTiter-Glo luminescent cell viability assay; assay type: functional, cell-based; conditions: UWB1289, 168 h
Summary of the method: (§1)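 Seeding density is set per line for log growth over 7 days. Cells attach 16 h, then are treated in duplicate with a 10-point dilution series for 7 days. CellTiter-Glo luminescence (ATP) is read, and viability is expressed relative to mock-treated control. EC50 is the mean of three independent experiments run in triplicate.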

NCI-H209 [3] = experiment: Potentiation of TMZ-induced antitumor activity against human NCI-H209 cells xenografted in BALB/c nude mouse assessed as inhibition of tumor growth at […], po BID for 28 days and co-treated with 50 mg/kg, po QD TMZ for 5 consecutive days at start of study and again 14 days later; assay type: functional, organism-based; conditions: time 28.0 day
[4] = molecular target: Solute carrier family 22 member 2, OCT2 (Homo sapiens) (UniProt O15244); experiment: Inhibition of OCT2 (unknown origin) up to 50 uM; conditions: dose microM <=50
Sequence of Solute carrier family 22 member 2, OCT2 (Homo sapiens) (O15244 whole entry, looked up): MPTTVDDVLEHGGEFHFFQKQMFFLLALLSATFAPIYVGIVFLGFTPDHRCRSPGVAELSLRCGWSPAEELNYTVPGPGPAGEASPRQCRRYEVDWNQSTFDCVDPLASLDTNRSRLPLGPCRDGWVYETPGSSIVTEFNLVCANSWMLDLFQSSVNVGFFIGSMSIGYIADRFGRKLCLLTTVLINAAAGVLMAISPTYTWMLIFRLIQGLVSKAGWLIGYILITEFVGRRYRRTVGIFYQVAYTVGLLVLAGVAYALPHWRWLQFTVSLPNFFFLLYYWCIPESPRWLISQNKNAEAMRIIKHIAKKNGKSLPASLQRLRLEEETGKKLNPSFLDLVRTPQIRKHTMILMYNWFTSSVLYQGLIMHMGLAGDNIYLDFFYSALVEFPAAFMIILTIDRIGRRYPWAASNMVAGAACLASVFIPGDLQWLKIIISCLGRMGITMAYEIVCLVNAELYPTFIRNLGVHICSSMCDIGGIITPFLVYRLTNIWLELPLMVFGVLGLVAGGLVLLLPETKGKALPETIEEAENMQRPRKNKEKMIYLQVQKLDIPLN

[5] = Clearance in human liver microsomes; assay type: ADME, Microsome
[6] = molecular target: Protein mono-ADP-ribosyltransferase PARP6 (Homo sapiens, UniProt Q2NL67); experiment: Inhibition of PARP-6 (unknown origin) pre-incubated for 30 mins before addition of activated DNA and NAD by chemiluminescent assay
Sequence of Protein mono-ADP-ribosyltransferase PARP6 (Q2NL67 whole entry, canonical isoform): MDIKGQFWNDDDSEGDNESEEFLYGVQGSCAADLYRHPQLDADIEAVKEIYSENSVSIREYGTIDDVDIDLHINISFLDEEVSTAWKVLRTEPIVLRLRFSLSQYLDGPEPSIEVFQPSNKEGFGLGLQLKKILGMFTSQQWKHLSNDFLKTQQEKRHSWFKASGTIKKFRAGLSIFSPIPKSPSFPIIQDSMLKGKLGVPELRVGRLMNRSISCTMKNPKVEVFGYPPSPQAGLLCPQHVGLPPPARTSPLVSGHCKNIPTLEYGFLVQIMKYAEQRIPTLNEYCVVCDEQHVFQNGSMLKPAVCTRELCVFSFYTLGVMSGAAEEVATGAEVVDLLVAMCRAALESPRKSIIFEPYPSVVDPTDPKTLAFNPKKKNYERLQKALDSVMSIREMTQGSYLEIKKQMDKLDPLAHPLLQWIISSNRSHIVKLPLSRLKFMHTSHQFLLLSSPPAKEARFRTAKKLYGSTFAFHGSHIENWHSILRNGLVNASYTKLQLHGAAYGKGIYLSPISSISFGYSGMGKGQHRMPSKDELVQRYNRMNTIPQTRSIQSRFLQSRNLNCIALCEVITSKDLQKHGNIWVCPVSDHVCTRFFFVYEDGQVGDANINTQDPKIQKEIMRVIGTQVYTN
Summary of the method: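 Chemiluminescent kit assay. Histone-coated wells were incubated for 30 min with the PARP isoform and increasing inhibitor concentrations. A substrate mix of NAD plus biotinylated NAD with activated DNA was then added. The biotinylated PARylation product was read with streptavidin-HRP and HRP substrate. IC50 was taken from residual enzyme activity across the concentration series.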

[7] = Unbound fraction in dog plasma; assay type: ADME, cell-free, Canis lupus familiaris
[8] = AUC (0 to infinity) in Sprague-Dawley rat at 2 mg/kg, iv by LC-MS/MS analysis; assay type: ADME, organism-based; design: time infinity, route intravenous, dose 2 mg/kg; conditions: in vivo
Summary of the method: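 Sprague-Dawley rats (n=3) get 2 mg/kg iv formulated in 38% DMA in water. Plasma is protein-precipitated and quantified by LC–MS/MS (C18, acetonitrile/0.1% formic acid gradient). Parameters are means of the three rats.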

[9] = Toxicity in BALB/c nude mouse xenografted with human MDA-MB-436 cells assessed as effect on animal mortality at 1.6 to […], po BID for 28 days followed by treatment was interruption and monitored for additional 2 months; assay type: organism-based; conditions: in vivo, dose 1.6-3.1 mg/kg, time 28 day
[10] = Oral bioavailability in Sprague-Dawley rat at 5 mg/kg by LC-MS/MS analysis; assay type: ADME, organism-based; conditions: in vivo
Summary of the method: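 Pharmacokinetics in Sprague-Dawley rats, three per group. iv 2 mg/kg in 38% DMA in water; po 5 mg/kg. Plasma was protein-precipitated, diluted with water and analysed by LC-MS/MS using an acetonitrile/0.1% formic acid gradient. Values are means of three rats.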

[11] = Drug level in C57BL/6 mouse brain at 10 mg/kg, po after 1 hrs; assay type: ADME, organism-based; conditions: read-out: Drug uptake
Summary of the method: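 C57BL/6 mice (n=3) dosed orally at 10 mg/kg in 0.5% MC. Plasma and brain are sampled at 1, 2 and 4 h. Brain is homogenized in 3 volumes of saline, then acetonitrile protein precipitation; plasma is likewise precipitated. Both are analysed by LC–MS/MS and reported as means.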

[12] = Volume of distribution at steady state in Beagle dog at 1 mg/kg, iv by LC-MS/MS analysis; assay type: ADME, organism-based, Canis lupus familiaris; conditions: in vivo, read-out: Vdss
Summary of the method: (§2)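 Beagle dogs, three per group. iv 1 mg/kg in 25% DMA in water; oral 2 mg/kg. Values are means of three dogs.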

[13] = Half life in ICR mouse at 10 mg/kg, po by LC-MS/MS analysis; assay type: ADME, organism-based; conditions: in vivo
Summary of the method: (§3)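 Male/female unspecified ICR mice, n=3 per route. Intravenous 1 mg/kg in 5% DMA in water; oral 10 mg/kg in 0.5% MC. Plasma is processed by protein precipitation and analysed by LC–MS/MS using an acetonitrile/0.1% formic acid gradient. Values are means of the three animals.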

[14] = Oral bioavailability in Beagle dog at 2 mg/kg by LC-MS/MS analysis; assay type: ADME, organism-based, Canis lupus familiaris; conditions: in vivo; summary of the method: as §2
[15] = Ratio of drug level in brain to plasma of C57BL/6 mouse brain at 10 mg/kg, po after 1 hrs; assay type: ADME, organism-based
Summary of the method: (§4)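 C57BL/6 mice were given 10 mg/kg po in 0.5% MC and sampled at 1, 2 and 4 h. Brain was homogenized in 3 volumes of saline, and brain and plasma were protein-precipitated with acetonitrile, then measured by LC-MS/MS. Brain (ng/g) was expressed as a percentage of plasma (ng/mL). Values are means of three mice.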

BCRP = BCRP (Homo sapiens, UniProt Q9UNQ0); experiment: Inhibition of BCRP (unknown origin) at 30 uM; conditions: not told
Sequence of BCRP (Q9UNQ0 whole entry): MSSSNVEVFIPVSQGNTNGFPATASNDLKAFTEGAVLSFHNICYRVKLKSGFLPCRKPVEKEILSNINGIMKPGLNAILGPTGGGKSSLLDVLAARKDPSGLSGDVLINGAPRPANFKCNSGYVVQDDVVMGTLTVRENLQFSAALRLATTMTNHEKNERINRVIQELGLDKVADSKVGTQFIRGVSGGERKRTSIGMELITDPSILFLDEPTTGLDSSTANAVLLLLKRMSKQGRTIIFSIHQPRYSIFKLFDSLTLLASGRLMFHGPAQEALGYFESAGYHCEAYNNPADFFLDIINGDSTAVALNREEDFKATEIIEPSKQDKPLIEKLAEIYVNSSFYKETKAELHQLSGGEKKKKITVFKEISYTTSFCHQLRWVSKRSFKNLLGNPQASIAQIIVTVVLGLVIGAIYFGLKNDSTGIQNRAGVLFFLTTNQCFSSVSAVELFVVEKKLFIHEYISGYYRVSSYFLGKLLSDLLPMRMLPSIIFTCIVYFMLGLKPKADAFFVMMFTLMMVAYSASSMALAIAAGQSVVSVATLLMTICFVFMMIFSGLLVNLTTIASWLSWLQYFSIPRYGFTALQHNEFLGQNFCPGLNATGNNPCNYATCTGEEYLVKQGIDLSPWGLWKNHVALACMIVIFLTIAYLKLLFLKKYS

[16] = Ratio of drug level in brain to plasma of C57BL/6 mouse brain at 10 mg/kg, po after 2 hrs; assay type: ADME, organism-based; summary of the method: as §4
[17] = Clearance in rat liver microsomes; assay type: ADME, Microsome
[18] = Unbound fraction in human plasma; assay type: ADME, cell-free
[19] = Half life in Sprague-Dawley rat at 5 mg/kg, po by LC-MS/MS analysis; conditions: in vivo
hERG (KCNH2) = hERG (KCNH2) (Homo sapiens, UniProt Q12809); experiment: Inhibition of human ERG activity at 20 uM by functional cellular assay
Sequence of hERG (KCNH2) (Q12809 whole entry): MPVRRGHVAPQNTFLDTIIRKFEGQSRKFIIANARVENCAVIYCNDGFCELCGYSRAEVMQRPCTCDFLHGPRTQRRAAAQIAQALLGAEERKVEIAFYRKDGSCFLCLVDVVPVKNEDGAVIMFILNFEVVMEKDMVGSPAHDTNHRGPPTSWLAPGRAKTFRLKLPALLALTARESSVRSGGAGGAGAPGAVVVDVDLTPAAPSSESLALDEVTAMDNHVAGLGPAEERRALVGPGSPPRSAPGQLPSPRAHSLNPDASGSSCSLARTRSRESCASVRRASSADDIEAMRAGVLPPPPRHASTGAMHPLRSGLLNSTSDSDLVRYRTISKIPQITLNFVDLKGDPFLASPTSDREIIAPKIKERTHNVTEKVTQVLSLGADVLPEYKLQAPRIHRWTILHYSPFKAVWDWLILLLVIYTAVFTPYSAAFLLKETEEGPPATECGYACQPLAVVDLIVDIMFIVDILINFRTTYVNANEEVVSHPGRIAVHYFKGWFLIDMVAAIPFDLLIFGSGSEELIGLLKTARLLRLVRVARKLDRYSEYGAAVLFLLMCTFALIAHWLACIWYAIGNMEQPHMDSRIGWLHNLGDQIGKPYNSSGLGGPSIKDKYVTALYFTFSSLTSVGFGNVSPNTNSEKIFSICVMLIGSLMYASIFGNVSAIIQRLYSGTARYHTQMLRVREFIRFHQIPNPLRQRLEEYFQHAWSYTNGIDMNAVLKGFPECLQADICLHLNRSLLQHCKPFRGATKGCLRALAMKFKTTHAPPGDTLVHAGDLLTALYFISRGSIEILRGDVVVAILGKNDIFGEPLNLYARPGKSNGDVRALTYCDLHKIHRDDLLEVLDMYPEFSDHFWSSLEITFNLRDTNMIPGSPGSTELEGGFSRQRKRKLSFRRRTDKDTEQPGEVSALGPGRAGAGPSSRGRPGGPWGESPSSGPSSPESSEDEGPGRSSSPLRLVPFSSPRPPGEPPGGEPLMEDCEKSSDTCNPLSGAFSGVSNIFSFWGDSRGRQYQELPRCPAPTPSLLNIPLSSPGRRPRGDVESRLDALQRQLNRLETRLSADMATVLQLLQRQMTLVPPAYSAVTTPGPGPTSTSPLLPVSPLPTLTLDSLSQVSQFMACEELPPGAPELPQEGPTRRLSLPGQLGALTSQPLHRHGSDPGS

NCI-H209 [20] = experiment: Antitumor activity against human NCI-H209 cells xenografted in BALB/c nude mouse assessed as inhibition of tumor growth at […], po BID for 28 days; conditions: time 28.0 day
[21] = AUC (0 to infinity) in ICR mouse at 1 mg/kg, iv by LC-MS/MS analysis; assay type: ADME, organism-based; design: route intravenous, time infinity, dose 1 mg/kg; conditions: in vivo; summary of the method: as §3
[22] = Cmax in Beagle dog at 2 mg/kg, po by LC-MS/MS analysis; assay type: ADME, organism-based, Canis lupus familiaris; design: route oral, dose 2 mg/kg; conditions: in vivo
Summary of the method: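 Three Beagle dogs; iv dose 1 mg/kg in 25% DMA in water; oral dose 2 mg/kg in 0.5% CMC-Na. Plasma drug concentrations are measured by LC–MS/MS. Values are the mean of three dogs.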

[23] = Inhibition of PARylation in PBMC in patient with ovarian cancer at >= 10 mg BID during phase I study; assay type: functional, Homo sapiens; conditions: dose mg >=10
[24] = AUC ( 0 to infinity) in Sprague-Dawley rat at 5 mg/kg, po by LC-MS/MS analysis; conditions: in vivo
MDA-MB-436 = experiment: Antiproliferation activity against human MDA-MB-436 cells expressing BRCA1 mutant incubated for 7 days by CellTiter-Glo luminescent cell viability assay; assay type: functional, cell-based; conditions: MDA-MB-436, 168 h; summary of the method: as §1
[25] = molecular target: Broad substrate specificity ATP-binding cassette transporter ABCG2 (Homo sapiens, UniProt Q9UNQ0); experiment: Inhibition of BCRP (unknown origin) up to 30 uM
Sequence of Broad substrate specificity ATP-binding cassette transporter ABCG2 (Q9UNQ0 whole entry): as the sequence (Q9UNQ0 whole entry) above

## C[C@]12CCCN1CC1=NNC(=O)c3cc(F)cc4[nH]c2c1c34 [PAMIPARIB]
[1]
  Tmax: 0.583 h
[2]
  EC50: 53.8 nM
NCI-H209 [3]
  TGI: Active
[4]
  inhibition: inactive
[5]
  microsomal CLint: 7.9 µL/min/mg
[6]
  IC50: > 100000 nM
[7]
  fraction unbound: 0.21
[8]
  AUC(0-inf): 1480 ng·h/mL
[9]
  Activity: Non-Toxic
[10]
  bioavailability: 93.7%
[11]
  concentration at 1 h: 613 ng/g
[12]
  Vd: 2.09 L/kg
[13]
  half-life: 3.16 h
[14]
  bioavailability: 72.6%
[15]
  BPR: 17.4%
BCRP
  inhibition at 30 µM: 43%
[16]
  BPR: 18.9%
[17]
  microsomal CLint: 7.2 µL/min/mg
[18]
  fraction unbound: 0.043
[19]
  half-life: 5.5 h
hERG (KCNH2)
  inhibition at 20 µM: 51%
NCI-H209 [20]
  TGI: inactive
[21]
  AUC: 1757 ng·h/mL
[22]
  Cmax: 502 ng/mL
[23]
  inhibition (INH): >80%
[24]
  AUC(0-inf): 3470 ng·h/mL
MDA-MB-436
  EC50: 10.6 nM
[25]
  inhibition (INH): Not Active
